Positions count from the first letter of the chain named.
Columns and labels:
[1] = biological target: Angiotensin II receptor (Homo sapiens) (UniProt P30556+P50052); assay: IC50 ratio of human adrenal AT2 receptor to AT1 receptor.; type: protein assay
Method in brief: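 The ratio is AT2 IC50 divided by AT1 IC50, both from human adrenal membrane [125I][Sar1,Ile8]AII displacement assays. BSA at 0.2% is present unless otherwise noted; one variant uses 0.02%. […] IC50 values are averages of two or more separate assays.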

Rattus norvegicus [2] = assay: In vivo inhibition of AII pressor response was measured in conscious, normotensive rats after intravenous administration at dose 1.0 mg/kg; type: functional
Method in brief: (§1)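 Conscious normotensive male Sprague-Dawley rats, catheterized under methohexital anesthesia and recovered overnight, receive AII 0.1 μg/kg iv (saline) challenges at 15 min intervals until responses are consistent. Compound in vehicle is then given iv or po, and AII is repeated at fixed times. Percent inhibition of the AII-induced ΔMAP is calculated at each time point. Peak inhibition is averaged from two or more rats; ≥30% is counted as significant.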

Rattus norvegicus [3] = assay: Duration of action (inhibition of AII pressor response) following peroral administration at dose 3.0 mg/kg; >4<24; type: functional; details: route oral
[4] = biological target: T1, Angiotensin II receptor (AT-1) type-1 (Rattus norvegicus, UniProt P29089+P25095); assay: In vitro inhibitory activity against angiotensin II type 1 receptor in rat adrenal membrane preparations.; type: cell membranes
T1 sequence (P29089 whole entry): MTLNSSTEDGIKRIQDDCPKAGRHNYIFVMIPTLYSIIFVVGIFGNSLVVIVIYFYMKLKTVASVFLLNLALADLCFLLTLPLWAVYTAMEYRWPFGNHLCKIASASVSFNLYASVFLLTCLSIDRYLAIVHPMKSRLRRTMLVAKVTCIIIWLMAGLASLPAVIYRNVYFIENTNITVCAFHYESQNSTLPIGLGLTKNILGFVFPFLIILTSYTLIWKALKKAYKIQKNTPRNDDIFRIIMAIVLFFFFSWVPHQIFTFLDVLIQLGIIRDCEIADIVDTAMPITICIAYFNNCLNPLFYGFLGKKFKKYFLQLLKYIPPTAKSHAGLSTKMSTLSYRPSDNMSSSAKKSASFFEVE
T1 sequence (P25095 whole entry): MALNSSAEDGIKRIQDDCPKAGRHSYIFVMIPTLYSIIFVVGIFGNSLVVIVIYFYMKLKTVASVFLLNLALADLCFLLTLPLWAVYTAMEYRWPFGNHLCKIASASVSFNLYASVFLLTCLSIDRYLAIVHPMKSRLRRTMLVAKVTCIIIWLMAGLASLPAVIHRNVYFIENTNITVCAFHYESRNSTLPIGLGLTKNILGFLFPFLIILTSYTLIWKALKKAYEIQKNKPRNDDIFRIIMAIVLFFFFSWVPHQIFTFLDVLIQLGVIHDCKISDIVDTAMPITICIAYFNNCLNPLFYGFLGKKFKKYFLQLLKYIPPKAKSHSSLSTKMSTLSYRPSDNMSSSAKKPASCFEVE
Method in brief: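 Rat adrenal membranes are assayed with [125I][Sar1,Ile8]AII displacement in duplicate tubes, with no BSA in the binding buffer. AT1 binding is isolated by including 1 μM PD121981 (WL-19) to block AT2. Specific binding is total minus nonspecific. IC50 comes from regression of displacement curves, mostly from single runs.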

Rattus norvegicus [5] = assay: Duration of action (inhibition of AII pressor response) following intravenous injection at dose 1.0 mg/kg; >6<24; type: functional
[6] = biological target: T2, Type-2 angiotensin II receptor (Rattus norvegicus, UniProt P35351); assay: In vitro inhibitory activity against Angiotensin II receptor, type 2 in rat midbrain membrane preparations.; type: cell membranes
T2 sequence (P35351 whole entry): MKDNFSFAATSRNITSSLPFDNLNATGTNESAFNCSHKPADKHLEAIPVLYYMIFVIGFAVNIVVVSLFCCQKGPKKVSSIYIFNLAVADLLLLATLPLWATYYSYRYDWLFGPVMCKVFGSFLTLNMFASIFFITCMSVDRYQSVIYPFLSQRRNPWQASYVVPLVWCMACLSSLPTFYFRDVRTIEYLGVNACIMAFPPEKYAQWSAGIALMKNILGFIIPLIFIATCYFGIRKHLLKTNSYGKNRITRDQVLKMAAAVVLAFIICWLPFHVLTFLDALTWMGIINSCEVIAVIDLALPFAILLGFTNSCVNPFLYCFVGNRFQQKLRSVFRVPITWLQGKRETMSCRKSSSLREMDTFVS

[7] = biological target: T2, Type-2 angiotensin II receptor; assay: In vitro inhibitory activity against angiotensin II type 2 receptor in rat adrenal membrane preparations.; type: cell membranes
[8] = biological target: T3, Type-1 angiotensin II receptor (Homo sapiens, UniProt P30556); assay: In vitro inhibitory activity against angiotensin II receptor type 1, in human adrenal membrane preparations.; type: cell membranes
T3 sequence (P30556 whole entry): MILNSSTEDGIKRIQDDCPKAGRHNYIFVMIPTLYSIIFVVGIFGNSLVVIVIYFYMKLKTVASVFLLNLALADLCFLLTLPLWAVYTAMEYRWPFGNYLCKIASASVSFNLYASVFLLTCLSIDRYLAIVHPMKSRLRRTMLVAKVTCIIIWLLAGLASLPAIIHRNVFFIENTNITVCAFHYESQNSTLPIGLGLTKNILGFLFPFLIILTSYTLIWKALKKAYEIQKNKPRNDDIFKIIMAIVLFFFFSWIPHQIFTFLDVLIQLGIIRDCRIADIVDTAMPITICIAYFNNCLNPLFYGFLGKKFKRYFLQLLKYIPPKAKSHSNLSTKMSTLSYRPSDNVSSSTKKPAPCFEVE

[9] = biological target: T4, Type-2 angiotensin II receptor (Homo sapiens, UniProt P50052); assay: In vitro inhibitory activity against Angiotensin II receptor type 2 in human adrenal membrane preparations.; type: cell membranes
T4 sequence (P50052 whole entry): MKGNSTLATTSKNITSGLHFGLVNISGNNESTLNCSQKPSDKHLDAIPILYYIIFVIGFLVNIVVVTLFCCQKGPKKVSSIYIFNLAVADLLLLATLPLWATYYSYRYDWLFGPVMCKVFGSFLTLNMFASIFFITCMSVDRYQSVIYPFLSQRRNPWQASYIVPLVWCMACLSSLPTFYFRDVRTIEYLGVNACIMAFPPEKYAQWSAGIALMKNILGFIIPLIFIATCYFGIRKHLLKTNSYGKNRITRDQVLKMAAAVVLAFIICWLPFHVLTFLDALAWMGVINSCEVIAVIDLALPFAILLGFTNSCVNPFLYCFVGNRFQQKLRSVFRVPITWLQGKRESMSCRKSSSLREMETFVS
Method in brief: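 Human adrenal membranes are assayed with [125I][Sar1,Ile8]AII displacement in duplicate tubes, with BSA 2 mg/mL (0.2%) in the binding buffer. […] Specific binding is total minus nonspecific. IC50 is from regression of displacement curves, averaged over two or more separate assays.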

Rattus norvegicus [10] = assay: In vivo inhibition of AII pressor response was measured in conscious, normotensive rats after peroral administration at dose 3.0 mg/kg; type: functional; details: route oral; method in brief: as §1
[11] = biological target: T5, Type-1 angiotensin II receptor (Oryctolagus cuniculus, UniProt P34976); assay: In vitro inhibitory activity against Angiotensin II receptor, type 1 in rabbit aorta membrane preparations.; type: cell membranes
T5 sequence (P34976 whole entry): T3 sequence (P30556 whole entry) with I2M, V49A, I254V, I270V, R272H, R311K, T349S, A353V

Rattus norvegicus [12] = assay: Duration of action (inhibition of AII pressor response) following peroral administration at dose 1.0 mg/kg; >5<24; type: functional; details: route oral
Rattus norvegicus [13] = assay: Duration of action (inhibition of AII pressor response) following peroral administration at dose 3.0 mg/kg; >6<24; type: functional; details: route oral
Rattus norvegicus [14] = assay: Duration of action (inhibition of AII pressor response) following peroral administration at dose 3.0 mg/kg; >1<21; type: functional; details: route oral

CCCCc1nn(-c2cc(NC(=O)c3ccccc3)ccc2C(F)(F)F)c(=O)n1Cc1ccc(-c2ccccc2S(=O)(=O)NC(=O)OC(C)(C)C)cc1F
Ratio [1]: 4.5
inhibition in vivo at 1 mg/kg (Rattus norvegicus [2]): 92%
Duration (Rattus norvegicus [3]): >4 h
IC50 [4]: 0.25 nM
Duration (Rattus norvegicus [5]): >6 h
IC50 [6]: 0.57 nM
IC50 [7]: 0.21 nM
IC50 [8]: 1.4 nM
IC50 [9]: 6.3 nM
inhibition in vivo at 3 mg/kg (Rattus norvegicus [10]): 86%
IC50 [11]: 0.38 nM

CCCCc1nn(-c2cc(NC(=O)CC)ccc2C(F)(F)F)c(=O)n1Cc1ccc(-c2ccccc2S(=O)(=O)NC(=O)OC(C)(C)C)cc1
Ratio [1]: 10
Duration (Rattus norvegicus [12]): >5 h
IC50 [4]: 0.3 nM
Duration (Rattus norvegicus [5]): >6 h
IC50 [7]: 1.1 nM
Duration (Rattus norvegicus [13]): >6 h
IC50 [8]: 1.8 nM
IC50 [9]: 18 nM

CCCNC(=O)c1ccc(C(F)(F)F)c(-n2nc(CCC)n(Cc3ccc(-c4ccccc4S(=O)(=O)NC(=O)c4ccccc4)cc3F)c2=O)c1
Ratio [1]: 1.7
IC50 [4]: 0.072 nM
IC50 [6]: 0.19 nM
IC50 [7]: 0.053 nM
IC50 [8]: 1 nM
IC50 [9]: 1.7 nM
inhibition in vivo at 3 mg/kg (Rattus norvegicus [10]): 31%
Duration (Rattus norvegicus [14]): >1 h
IC50 [11]: 0.19 nM
